{
  "source": "ChEMBL document CHEMBL4732082",
  "about": "“Development of novel benzimidazole-derived neddylation inhibitors for suppressing tumor growth invitro and invivo” (Eur J Med Chem, 2021)",
  "key": {"A549 [1]": {"test_system": "A549", "test": "Antiproliferative activity against human A549 cells assessed as inhibition of cell proliferation at 100 uM incubated for 48 hrs by CCK-8 assay relative to control", "type": "functional", "set-up": "scale not given: the % may be the effect or the level left", "method_in_brief": "(§1)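 Cells from ATCC, passaged six times, grown in DMEM with 10% FBS and penicillin/streptomycin at 37 °C under 5% CO2. Seeded at 2500 cells/well, cultured overnight, treated 48 h, viability read by CCK-8. Run in triplicate; values are the mean of three experiments.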"}, "NCI-H1299": {"test_system": "NCI-H1299", "test": "Antiproliferative activity against human H1299 cells incubated for 48 hrs by CCK-8 assay", "type": "functional, cell-based", "conditions": "NCI-H1299, 48 h", "method_in_brief": "as §1"}, "BEAS-2B": {"test_system": "BEAS-2B", "test": "Cytotoxicity against human BEAS-2B cells incubated for 48 hrs by CCK-8 assay", "type": "cell-based", "method_in_brief": "as §1"}, "[2]": {"molecular_target": "T1, NEDD8-activating enzyme E1 regulatory subunit (Homo sapiens) (UniProt Q13564)", "T1 sequence (whole entry)": "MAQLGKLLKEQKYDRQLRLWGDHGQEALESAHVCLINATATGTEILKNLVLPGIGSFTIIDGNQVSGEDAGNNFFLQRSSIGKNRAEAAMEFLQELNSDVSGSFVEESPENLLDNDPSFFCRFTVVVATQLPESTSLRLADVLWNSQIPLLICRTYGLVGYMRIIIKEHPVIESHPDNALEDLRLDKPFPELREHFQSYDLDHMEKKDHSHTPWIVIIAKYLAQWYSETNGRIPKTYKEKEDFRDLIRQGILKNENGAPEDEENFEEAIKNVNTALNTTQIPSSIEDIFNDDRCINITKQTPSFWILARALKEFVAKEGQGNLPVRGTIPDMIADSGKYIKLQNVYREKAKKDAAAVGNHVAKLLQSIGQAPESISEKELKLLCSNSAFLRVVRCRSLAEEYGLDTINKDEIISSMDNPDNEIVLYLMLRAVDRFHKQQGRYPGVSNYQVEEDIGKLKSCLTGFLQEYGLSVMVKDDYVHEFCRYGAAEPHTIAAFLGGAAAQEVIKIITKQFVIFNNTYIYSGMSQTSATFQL", "test": "Inhibition of NAE-mediated neddylation in human A549 cells assessed as suppression of cullin4a-Nedd8 adduct formation at 12.5 to 25 uM measured after 6 to 12 hrs by Western blot analysis", "type": "cell-based", "conditions": "dose 12.5-25 µM, time 6-12 hrs", "method_in_brief": "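A549 cells were treated 6 or 12 h with graded concentrations (4.5–75 μM) against a 0.1% DMSO control. Cells were washed in cold PBS, lysed in RIPA on ice and cleared by centrifugation, and protein was normalized. Cullin-Nedd8 was resolved on non-reducing SDS-PAGE and Wee1/p27 under reducing conditions, then detected by Western blot.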"}, "A549 [3]": {"test_system": "A549", "test": "Induction of cellular senescence in human A549 cells at 10 uM by SA-beta-gal-staining based assay", "type": "functional, cell-based"}, "A549 [4]": {"test_system": "A549", "test": "Antitumor activity against human A549 cells xenografted in nude mouse assessed as decrease in tumor volume at 30 mg/kg, ip qd for 5 days on and 2 days off dosing and measured after 24 days post-treatment", "type": "functional, organism-based", "conditions": "time 24.0 day", "method_in_brief": "(§2)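 Female nude mice were inoculated subcutaneously with 2×10^6 A549 cells in 0.1 mL PBS. At tumor volume 70–100 mm³, mice were randomized into 5 groups of 6. Dosing was ip or oral gavage, once daily on a 5-days-on/2-days-off schedule, with 10% 2-hydroxypropyl-β-cyclodextrin/water as vehicle control. Body weight and tumor volume were measured every two days; tumors were weighed at sacrifice. Significance by two-tailed Student's t-test.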"}, "A549 [5]": {"test_system": "A549", "test": "Antitumor activity against human A549 cells xenografted in nude mouse assessed as inhibition of tumor growth at 60 mg/kg, po qd for 5 days on and 2 days off dosing and measured after 24 days post-treatment", "type": "functional, organism-based", "conditions": "time 24.0 day", "method_in_brief": "as §2"}, "[6]": {"test": "Toxicity in nude mouse assessed as effect on body weight at 30 mg/kg, qd after 24 days", "type": "organism-based", "conditions": "in vivo, 576 h, time 24 day", "method_in_brief": "as §2"}, "A549 [7]": {"test_system": "A549", "test": "Induction of apoptosis in human A549 cells assessed as early apoptotic cells at 10 uM after 48 hrs by Annexin V-FITC/PI double staining based flow cytometric analysis (reference value: 2.04%)", "type": "functional"}, "A549 [8]": {"test_system": "A549", "test": "Induction of apoptosis in human A549 cells assessed as late apoptotic cells at 10 uM after 48 hrs by Annexin V-FITC/PI double staining based flow cytometric analysis (reference value: 4.62%)", "type": "functional"}, "A549 [9]": {"test_system": "A549", "test": "Induction of apoptosis in human A549 cells assessed as late apoptotic cells at 20 uM after 48 hrs by Annexin V-FITC/PI double staining based flow cytometric analysis (reference value: 4.62%)", "type": "functional"}, "A549 [10]": {"test_system": "A549", "test": "Induction of apoptosis in human A549 cells assessed as live cells at 40 uM after 48 hrs by Annexin V-FITC/PI double staining based flow cytometric analysis (reference value: 91.8%)", "type": "functional"}, "A549 [11]": {"test_system": "A549", "test": "Induction of apoptosis in human A549 cells assessed as early apoptotic cells at 40 uM after 48 hrs by Annexin V-FITC/PI double staining based flow cytometric analysis (reference value: 2.04%)", "type": "functional"}, "A549 [12]": {"test_system": "A549", "test": "Induction of apoptosis in human A549 cells assessed as late apoptotic cells at 40 uM after 48 hrs by Annexin V-FITC/PI double staining based flow cytometric analysis (reference value: 4.62%)", "type": "functional"}},
  "note": "The source made the active and inactive calls. The calls are words filed in the database; no cut-off is given here.",
  "data": [
    {"smiles": "CCOc1nc2cccc(C(=O)NCCc3ccc(Cl)cc3Cl)c2n1Cc1ccc(-c2ccccc2-c2nnn[nH]2)cc1", "values": [
      {"measurement": "Activity", "setting": "A549 [1]", "value": 83.9, "unit": "%"},
      {"measurement": "IC50", "setting": "NCI-H1299", "value": 21.8, "unit": "µM"},
      {"measurement": "IC50", "setting": "BEAS-2B", "value": 79.4, "unit": "µM"},
      {"measurement": "inhibition", "setting": "[2]", "value": "Active"},
      {"measurement": "Activity", "setting": "A549 [3]", "value": "Active"},
      {"measurement": "Activity", "setting": "A549 [4]", "value": "Active"},
      {"measurement": "Activity", "setting": "A549 [5]", "value": "Active"},
      {"measurement": "Activity", "setting": "[6]", "value": "Non-Toxic"},
      {"measurement": "Activity", "setting": "A549 [7]", "value": 2.04, "unit": "%"},
      {"measurement": "Activity", "setting": "A549 [8]", "value": 4.62, "unit": "%"},
      {"measurement": "Activity", "setting": "A549 [9]", "value": 7.03, "unit": "%"},
      {"measurement": "Activity", "setting": "A549 [10]", "value": 63.2, "unit": "%"},
      {"measurement": "Activity", "setting": "A549 [11]", "value": 32.1, "unit": "%"},
      {"measurement": "Activity", "setting": "A549 [12]", "value": 3.71, "unit": "%"}
    ]}
  ]
}
